Screening data: PubChem, The Scripps Research Institute Molecular Screening Center
M1 PAM parental – nonselective calcium activators in parental CHO-K1 cells, primary screen, counter-screen for M1 PAM project, cell-based, Fluo-8 calcium fluorescence, full deck, 1536-well. ATP EC20; 0% at ATP EC20, 100% at ATP max. activation, % at 3 µM. 360,000 tested, 0.02% active. AID 602247, 2012;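 active = activation above the run cutoff, the mean activation of all test compounds plus 3 SD, cut at about 40% in these data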;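 note: peak over basal fluorescence ratio in a 140 s read after ATP addition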
CHO parental Ca – ATP-evoked calcium signal inhibitors, parental CHO, primary screen, counter-screen for OX1R antagonist project, cell-based, fluorescence, Fluo-8 calcium dye. 330,000 tested, 0.63% active. AID 463079, 2010. inhibition, % at 5.6 µM. parental CHO-K1, ATP-induced calcium, Fluo-8 fluorescence;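 active = inhibition above that plate's mean sample inhibition plus 3 SD, cut at about 26% in these data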;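 note: 0% = ATP-challenged DMSO wells and 100% = DMSO wells without ATP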
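Material: parental CHO cells / Compound: single nominal dose of 5.6 µM per compound / Signal: Fluo-8 fluorescence / Replicates: singlicate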
CHO-K1 Ca antag – counter-screen for M1 antagonists: effect in parental CHO-K1 cells. 360,000 tested, 0.6% active. inhibition, % at 3 µM. ATP-induced calcium, Fluo-8 fluorescence;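 active = inhibition above a per-plate cutoff, the plate's mean sample inhibition plus 3 SD, cut at about 24% in these data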;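 note: 0% = DMSO plus EC80 ATP and 100% = DMSO alone without ATP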
OX1R antag-1 – antagonists of human orexin 1 receptor (OX1R); OX1R-expressing cells, FRET antagonist read-out; inhibition, % at 6.6 µM; 330,000 tested, 1.8% active; AID 485270, 2010; in the data active = inhibition mostly above about 38%, no sharp cut-off; inactive = mostly below about 40%;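 note: 0% = agonist challenge alone and 100% = reference antagonist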
Target sequence (O43613 whole entry, looked up): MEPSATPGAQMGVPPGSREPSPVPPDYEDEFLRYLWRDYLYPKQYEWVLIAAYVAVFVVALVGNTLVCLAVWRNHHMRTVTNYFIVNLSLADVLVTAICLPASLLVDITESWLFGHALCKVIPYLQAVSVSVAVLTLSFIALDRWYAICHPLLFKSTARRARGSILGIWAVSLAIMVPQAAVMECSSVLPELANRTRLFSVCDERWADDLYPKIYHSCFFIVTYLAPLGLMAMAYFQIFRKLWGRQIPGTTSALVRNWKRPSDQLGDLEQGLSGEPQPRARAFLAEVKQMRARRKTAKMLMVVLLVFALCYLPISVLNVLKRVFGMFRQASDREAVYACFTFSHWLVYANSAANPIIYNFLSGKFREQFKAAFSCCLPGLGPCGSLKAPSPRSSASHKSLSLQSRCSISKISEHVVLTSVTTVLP
OX1R antag-2 – OX1R (HCRTR1) antagonists, primary screen, fluorescence, CHO/OX1R cells, Fluo-8 calcium, orexin A; Orexin/Hypocretin receptor type 1 (Homo sapiens), O43613; Fluo-8 calcium fluorescence; inhibition, % at 5 µM; 330,000 tested, 0.43% active;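 active = inhibition above its plate's threshold, mean inhibition of all tested compounds on the plate plus 3 SD, cut at about 37% in these data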;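 note: 0% = orexin A challenge wells and 100% = SB-334867-A antagonist wells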
M1 ag parental – counter-screen for M1 agonists: effect in parental CHO-K1 cells; Fluo-8 calcium fluorescence; scaled to maximal ATP response, vehicle zero; activation, % at 3 µM; 360,000 tested, 0.48% active; AID 602248, 2012; in the data active = activation above about 15%;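 note: untransfected CHO-K1 host cells lacking M1 receptor as counterscreen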
OX1R HTRF confirm – OX1R (HCRTR1) antagonists, confirmation, cell-based, HTRF | shares compounds with OX1R antag-1 | OX1R-expressing cells, HTRF antagonist assay | inhibition, % at 6.6 µM | 1,800 tested, 49% active; in the data active = inhibition above about 55%;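 note: CHO cells expressing OX1R stimulated with orexin A at about EC80; 0% = agonist challenge alone and 100% = reference antagonist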
CHO-K1 HTRF cnt – signal inhibition in parental CHO-K1 cells, counter-screen for OX1R antagonist project, cell-based, HTRF. shares compounds with OX1R antag-1. HTRF counterscreen. inhibition, % at 6.6 µM. 1,800 tested, 48% active; in the data active = inhibition above about 17%;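 note: 0% = agonist challenge with vehicle and 100% = vehicle alone without agonist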
Numbers without * were called inactive; . = no result shown. An excerpt weighted towards active compounds, which were near 2.9% of everything screened.

SMILES	M1 PAM parental	CHO parental Ca	CHO-K1 Ca antag	OX1R antag-1	OX1R antag-2	M1 ag parental	OX1R HTRF confirm	CHO-K1 HTRF cnt
CCN(CC)C(=O)CSc1nnc2nnc3cc(Cl)ccc3n12	-13	-16	-9	108*	-27	1	70*	126*
O=[N+]([O-])c1ccc2c(c1)nc1n2CCN(CC2CCCO2)C1 (stereo not drawn)	-5	-8	-12	81*	-14	0	43	27*
O=C(N=Nc1c(O)[nH]c2ccccc12)c1cccs1	6	-16	-2	108*	5	2	101*	18*
Cc1ccc(C)c(NC(=O)c2cc([N+](=O)[O-])cc([N+](=O)[O-])c2)c1	3	-8	5	80*	-17	5	38	41*
CCN(CC)CCNC(=O)C(=O)NCC1OCCN1S(=O)(=O)c1ccc(Cl)cc1 (stereo not drawn)	-20	1	-2	5	2	1	.	.
Oc1ccc(NC(=S)N=Nc2c(O)[nH]c3ccccc23)cc1	15	-7	-4	92*	-4	1	80*	7
CCCN(CCC)C(=O)c1ccc2c(c1)N(CC)C(=O)c1ccccc1S2(=O)=O	-10	-1	-4	2	-4	0	.	.
Cc1ccc(SCC(=O)OC(C)C(=O)Nc2ccc(S(N)(=O)=O)cc2)cc1C (stereo not drawn)	-19	-7	1	6	-5	5	.	.
Cc1ccccc1C(=O)NC(=S)Nc1ncccn1	10	0	-6	-5	-12	0	.	.
C=CCn1cc(/C=C/c2cc[n+](C)cc2)c2ccccc21	17	0	-4	87*	8	7	33	33*
COc1ccccc1N1CCN(C2CCCN(C(=O)CCN3CCCCO3)C2)CC1 (stereo not drawn)	-7	7	-12	8	-11	1	.	.
O=C1C(Cl)=C(NCCN2CCCCC2)C(=O)c2ccccc21	8	8	10	90*	-11	0	68*	71*
Cc1nc(S/C(=C/c2ccc(-c3cc(Cl)ccc3C)o2)C(=O)O)n[nH]1	-3	-3	-2	2	-15	0	.	.
Cc1ccccc1-n1nc(C(=O)O)c(C)c(C#N)c1=O	-1	2	1	101*	-13	0	50	36*
Cn1c(SCc2cccc(F)c2)nnc1-c1cnccn1	16	0	-15	8	-7	1	.	.
COc1cc(C(=O)Nc2cccc(-c3nc4cc(C)ccc4o3)c2)cc(OC)c1OC	8	-16	1	42	-16	1	.	.
COc1ccc(/C=C2\Oc3cc(OC(=O)N4CCOCC4)ccc3C2=O)cc1	13	-6	-9	6	-38	2	.	.
COc1ccc2nc(COC(=O)c3ccco3)c(C(C)=O)[n+]([O-])c2c1	13	-28	-5	125*	-6	1	32	35*
C=CCNC(=O)CCC(=O)NNc1nc2ccccc2c2nc(-c3ccccc3)nn12	-13	-5	2	84*	27	2	86*	6
O=c1[nH]c(=O)c2nc(-c3ccc(Cl)cc3)cnc2[nH]1	-12	-6	5	77*	-5	-1	52	68*
O=c1c2ccccc2nc2ccc(N3CCOCC3)nn12	-6	-4	7	94*	-11	0	31	37*
C=CCCC(=O)N1CCC(n2nccc2NC(=O)c2ccccc2C)CC1	21	2	-11	7	-19	1	.	.
CCCCNC(=O)c1ccc2nc(CC)c(N(C)Cc3cccs3)n2c1	-9	.	-1	.	.	3	.	.
Cn1cc(S(=O)(=O)N2CCCC2)cc1C(=O)O	-5	-5	12	-1	-4	1	.	.
COc1cccc(C(=O)Nc2cccc3ccccc23)c1	25	.	-15	.	.	1	.	.
SMILES	M1 PAM parental	CHO parental Ca	CHO-K1 Ca antag	OX1R antag-1	OX1R antag-2	M1 ag parental	OX1R HTRF confirm	CHO-K1 HTRF cnt
Cc1c([N+](=O)[O-])cc(C(=O)NCc2ccc(F)cc2)cc1[N+](=O)[O-]	9	-26	-1	27	-33	3	.	.
O=C(Nc1nc2ccccc2s1)c1ccc(F)cc1	-12	-19	-3	25	-23	0	.	.
c1csc(-c2nnc(-c3ccc(N4CCOCC4)cc3)o2)c1	16	-10	-6	77*	14	1	83*	12
CC1CCCCN1C(=O)Cn1cnc2cc([N+](=O)[O-])ccc2c1=O (stereo not drawn)	-3	-13	7	123*	-10	-1	81*	86*
CCc1nc2ccc(C(=O)Nc3cccc(C(C)=O)c3)cc2nc1CC	6	-19	-1	81*	1	2	33	5
CCOc1ccc(-c2nnc(-c3cccs3)o2)cc1OCC	19	-9	-10	7	-25	0	.	.
COc1cc(/C=N/Nc2nncn2N)ccc1OCc1c(C)no[n+]1[O-]	14	-7	-17	89*	-22	2	19	18*
CCCNC(=O)CSc1n[nH]c(=O)n1CCc1ccccc1	18	-11	-16	-3	-30	2	.	.
CC(=O)N1C(=O)c2cccc3cccc(c23)C(=O)N1C(C)=O	.	-1	.	116*	-14	.	41	65*
COc1ccc(C=O)cc1CSc1ncccc1C(=O)O	-11	2	-13	-1	-14	0	.	.
CCCCOc1ccc(C(=O)NCC(=O)NCC(c2ccc(F)cc2)N2CCOCC2)cc1 (stereo not drawn)	-30	-24	20	6	-9	0	.	.
Cc1ccc(NCC(=O)N=Nc2c(O)n(C)c3ccccc23)cc1	9	11	-11	95*	-4	0	38	32*
CCn1c(=N)c(C(=O)NC)cc2c(=O)n3cccc(C)c3nc21	7	.	0	.	.	0	.	.
Cc1ccc2c(c1)c1nc3ccccc3nc1n2C	17	-17	-7	94*	10	0	91*	5
CC(=O)NC1=C(NC2CCS(=O)(=O)C2)C(=O)c2ccccc2C1=O (stereo not drawn)	14	-7	-4	141*	-4	1	69*	94*
